Active and inactive are the calls of the source. No cut-off for these calls is given here.
Experiments:
PC-3 [1] = assay: Induction of beta tubulin stabilization in human PC3 cells at 10 nM after 24 hrs by DAPI-staining based immunofluorescence assay; type: cell-based
In short: (§1)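 PC3 cells were treated for 24 hours with the test agent at 1, 10 or 100 nM, or with 10 nM docetaxel or vinblastine as stabilizing and destabilizing references. Cells were immunostained for beta-tubulin (green) with DAPI nuclear counterstain (blue) and the microtubule staining pattern imaged.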

LLC-PK1 [2] = assay: Resistance factor, ratio of GI50 for pig LLC-PK1 cells expressing MDR1 to GI50 for pig LLC-PK1 cells; design: species or system Sus scrofa
In short: (§2)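 Porcine epithelial L-MDR1 (P-gp expressing) cells and their non-expressing parent line were exposed to compound for 72 h. Viability was read with AlamarBlue dye and GI50 derived. P-gp expression was verified by Western blot with β-actin as loading control. The resistance ratio compares GI50 in MDR1 versus parent cells.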

LLC-PK1 [3] = assay: Growth inhibition of pig LLC-PK1 cells expressing MDR1 by Alamar Blue assay; type: functional; details: Sus scrofa; in short: as §2
[4] = Growth inhibition of pig LLC-PK1 cells by Alamar Blue assay; type: cell-based, Sus scrofa
In short: (§3)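 Cell viability was read with AlamarBlue dye in 96-well format and GI50 values derived, to assess P-gp effects. Cells were P-gp-expressing NCI/ADR-Res ovarian cancer cells and L-MDR1 porcine epithelial cells, each with its non-expressing parent line. P-gp expression was confirmed by Western blot with β-actin as loading control. Resistance is the GI50 in the P-gp line over the GI50 in the parent line.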

OVCAR-8 = assay: Resistance factor, ratio of GI50 for P-gp expressing NCI-ADR-RES cells to GI50 for human OVCAR8 cells; type: functional; in short: as §3
[5] = Growth inhibition of P-gp expressing human NCI-ADR-RES cells by Alamar Blue assay; type: functional
In short: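 72-h cytotoxicity in 96-well plates with AlamarBlue viability dye, giving GI50. Line 1 uses docetaxel-resistant PC3 prostate cells (PC3-DR), and line 2 uses NCI/ADR-Res ovarian cells. P-gp expression in both was confirmed by Western blot, with β-actin as the loading control.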

[6] = Growth inhibition of human OVCAR8 cells by Alamar Blue assay; type: functional; details: OVCAR-8; in short: as §3
PC-3 [7] = assay: Resistance factor, ratio of GI50 for P-gp expressing docetaxel-resistant human PC3 cells to GI50 for human PC3 cells; type: functional
In short: (§4)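 PC3 prostate cancer cells and docetaxel-resistant PC3-DR cells were exposed to drug for 72 hours in 96-well format. Viability was read with AlamarBlue dye and GI50 derived. Resistance is the GI50 in PC3-DR over the GI50 in parental PC3.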

PC-3 [8] = assay: Growth inhibition of human PC3 cells after 72 hrs by Alamar Blue assay; type: functional; details: PC-3, 72 h; in short: as §4
PC-3 [9] = assay: cells; details: Homo sapiens, PC-3, 72 h
[10] = Growth inhibition of human OVCAR8 cells; type: functional; details: OVCAR-8
In short: (§5)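 NCI 60-human-cancer-cell-line panel, five-dose screen after a preliminary screen. GI50 is the molar concentration giving 50% growth inhibition.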

[11] = Growth inhibition of human OVCAR4 cells; type: functional; details: OVCAR-4; in short: as §5
IGROV-1 = assay: Growth inhibition of human IGROV1 cells; type: functional; in short: as §5
[12] = Growth inhibition of human OVCAR3 cells; type: functional; details: OVCAR-3; in short: as §5
[13] = Growth inhibition of human UACC257 cells; type: functional; details: UACC-257
In short: (§6)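 NCI 60-cell-line panel, five-dose screen; GI50 is the molar concentration giving 50% growth inhibition.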

[14] = Growth inhibition of human UACC62 cells; type: functional; details: UACC-62; in short: as §6
SK-MEL-5 = assay: Growth inhibition of human SK-MEL-5 cells; type: functional; in short: as §5
SK-MEL-2 = assay: Growth inhibition of human SK-MEL-2 cells; type: functional; in short: as §5
SK-MEL-28 = assay: Growth inhibition of human SK-MEL-28 cells; type: functional; in short: as §5
M14 = assay: Growth inhibition of human M14 cells; type: functional; in short: as §5
MDA-MB-435 = assay: Growth inhibition of human MDA-MB-435 cells; type: functional; in short: as §5
Malme-3M = assay: Growth inhibition of human MALME-3M cells; type: functional; in short: as §5
U-251 = assay: Growth inhibition of human U251 cells; type: functional; in short: as §6
[15] = Growth inhibition of human LOXIMVI cells; type: functional; details: LOX IMVI; in short: as §5
SNB-75 = assay: Growth inhibition of human SNB75 cells; type: functional; in short: as §6
SNB-19 = assay: Growth inhibition of human SNB19 cells; type: functional; in short: as §6
[16] = Growth inhibition of human SF539 cells; type: functional; details: SF-539; in short: as §5
SW-620 = assay: Growth inhibition of human SW620 cells; type: functional; in short: as §6
SF-268 = assay: Growth inhibition of human SF268 cells; type: functional; in short: as §5
HT-29 = assay: Growth inhibition of human HT-29 cells; type: functional; in short: as §5
KM12 = assay: Growth inhibition of human KM12 cells; type: functional; in short: as §5
[17] = Growth inhibition of human HCT15 cells; type: functional; details: HCT-15; in short: as §5
[18] = Growth inhibition of human HCC2998 cells; type: functional; details: HCC 2998; in short: as §5
HCT-116 = assay: Growth inhibition of human HCT116 cells; type: functional; in short: as §5
COLO 205 = assay: Growth inhibition of human COLO205 cells; type: functional; in short: as §5
NCI-H460 = assay: Growth inhibition of human NCI-H460 cells; type: functional; in short: as §5
NCI-H322M = assay: Growth inhibition of human NCI-H322M cells; type: functional; in short: as §5
NCI-H226 = assay: Growth inhibition of human NCI-H226 cells; type: functional; in short: as §5
NCI-H23 = assay: Growth inhibition of human NCI-H23 cells; type: functional; in short: as §5
[19] = Growth inhibition of human HOP92 cells; type: functional; details: HOP-92; in short: as §5
HOP-62 = assay: Growth inhibition of human HOP62 cells; type: functional; in short: as §5
SR = assay: Growth inhibition of human SR cells; type: functional; in short: as §6
A549 = assay: Growth inhibition of human A549 cells; type: functional; in short: as §5
RPMI-8226 = assay: Growth inhibition of human RPMI8226 cells; type: functional; in short: as §5
K562 = assay: Growth inhibition of human K562 cells; type: functional; in short: as §5
[20] = Growth inhibition of human MOLT4 cells; type: functional; details: MOLT-4; in short: as §5
HL-60(TB) = assay: Growth inhibition of human HL-60(TB) cells; type: functional; in short: as §5
CCRF-CEM = assay: Growth inhibition of human CCRF-CEM cells; type: functional; in short: as §5
MDA-MB-468 = assay: Growth inhibition of human MDA-MB-468 cells; type: functional; in short: as §5
T47D = assay: Growth inhibition of human T47D cells; type: functional; in short: as §6
[21] = Growth inhibition of human Hs578T cells; type: functional; details: Hs-578T; in short: as §5
[22] = Growth inhibition of human BT549 cells; type: functional; details: BT-549; in short: as §5
MDA-MB-231 = assay: Growth inhibition of human MDA-MB-231 cells; type: functional; in short: as §5
DU-145 = assay: Growth inhibition of human DU145 cells; type: functional; in short: as §5
MCF7 = assay: Growth inhibition of human MCF7 cells; type: functional; in short: as §5
[23] = Growth inhibition of human UO31 cells; type: functional; details: UO-31; in short: as §6
PC-3 [24] = assay: Growth inhibition of human PC3 cells; type: functional; in short: as §5
TK-10 = assay: Growth inhibition of human TK10 cells; type: functional; in short: as §6
[25] = Growth inhibition of human RXF393 cells; type: functional; details: RXF 393; in short: as §5
SN12C = assay: Growth inhibition of human SN12C cells; type: functional; in short: as §6
ACHN = assay: Growth inhibition of human ACHN cells; type: functional; in short: as §5
CAKI-1 = assay: Growth inhibition of human Caki1 cells; type: functional; in short: as §5
A498 = assay: Growth inhibition of human A498 cells; type: functional; in short: as §5
SK-OV-3 = assay: Growth inhibition of human SKOV3 cells; type: functional; in short: as §6
786-0 = assay: Growth inhibition of human 786-0 cells; type: functional; in short: as §5
[26] = Growth inhibition of human NCI-ADR-RES cells; type: functional; in short: as §5
[27] = Growth inhibition of human OVCAR5 cells; type: functional; details: OVCAR-5; in short: as §5
PC-3 [28] = assay: Induction of beta tubulin de-stabilization in human PC3 cells at 10 nM after 24 hrs by DAPI-staining based immunofluorescence assay; type: cell-based; in short: as §1
Tubulin (Homo sapiens) = Tubulin (Homo sapiens) (UniProt P68371+Q9H4B7+P0DPH7+P68366+Q13509+Q71U36+P04350+Q3ZCM7+P07437+P68363+Q9BQE3+Q6PEY2+Q13885+Q9BVA1+Q9BUF5); details: 5 uM

CC(=O)O[C@@]12CO[C@@H]1C[C@H](O)[C@@]1(C)C(=O)[C@H](O)C3=C(C)[C@@H](OC(=O)[C@H](O)[C@@H](NC(=O)OC(C)(C)C)c4ccccc4)C[C@@](O)([C@@H](OC(=O)c4ccccc4)[C@H]21)C3(C)C.O.O.O [DOCETAXEL]
Activity (PC-3 [1]): Active | RatioGI50 (LLC-PK1 [2]): 627 | GI50 (LLC-PK1 [3]): 107 nM | GI50 [4]: 0.17 nM | RatioGI50 (OVCAR-8): 392 | GI50 [5]: 196 nM | GI50 [6]: 0.5 nM | RatioGI50 (PC-3 [7]): 22 | GI50 (PC-3 [8]): 2.5 nM | GI50 (PC-3 [9]): 54 nM

COc1cc(/C(C#N)=C\c2cc3ccccc3s2)cc(OC)c1OC
GI50 [10]: < 10 nM | GI50 [11]: < 10 nM | GI50 (IGROV-1): < 10 nM | GI50 [12]: < 10 nM | GI50 [13]: > 100 nM | GI50 [14]: < 10 nM | GI50 (SK-MEL-5): < 10 nM | GI50 (SK-MEL-2): < 10 nM | GI50 (SK-MEL-28): < 10 nM | GI50 (M14): < 10 nM | GI50 (MDA-MB-435): < 10 nM | GI50 (Malme-3M): < 10 nM | GI50 (U-251): < 10 nM | GI50 [15]: < 10 nM | GI50 (SNB-75): < 10 nM | GI50 (SNB-19): 39.1 nM | GI50 [16]: < 10 nM | GI50 (SW-620): < 10 nM | GI50 (SF-268): < 10 nM | GI50 (HT-29): < 10 nM | GI50 (KM12): < 10 nM | GI50 [17]: < 10 nM | GI50 [18]: 19.2 nM | GI50 (HCT-116): < 10 nM | GI50 (COLO 205): < 10 nM | GI50 (NCI-H460): < 10 nM | GI50 (NCI-H322M): 18.3 nM | GI50 (NCI-H226): 17.9 nM | GI50 (NCI-H23): < 10 nM | GI50 [19]: < 10 nM | GI50 (HOP-62): < 10 nM | GI50 (SR): < 10 nM | GI50 (A549): < 10 nM | GI50 (RPMI-8226): < 10 nM | GI50 (K562): < 10 nM | GI50 [20]: < 10 nM | GI50 (HL-60(TB)): < 10 nM | GI50 (CCRF-CEM): < 10 nM | GI50 (MDA-MB-468): < 10 nM | GI50 (T47D): > 100 nM | GI50 [21]: < 10 nM | GI50 [22]: < 10 nM | GI50 (MDA-MB-231): < 10 nM | GI50 (DU-145): < 10 nM | GI50 (MCF7): < 10 nM | GI50 [23]: < 10 nM | GI50 (PC-3 [24]): < 10 nM | GI50 (TK-10): > 100 nM | GI50 [25]: < 10 nM | GI50 (SN12C): < 10 nM | GI50 (ACHN): < 10 nM | GI50 (CAKI-1): 37.8 nM | GI50 (A498): < 10 nM | GI50 (SK-OV-3): < 10 nM | GI50 (786-0): < 10 nM | GI50 [26]: < 10 nM | GI50 [27]: < 10 nM

CC[C@]1(O)C[C@@H]2CN(CCc3c([nH]c4ccccc34)[C@@](C(=O)OC)(c3cc4c(cc3OC)N(C)[C@H]3[C@@](O)(C(=O)OC)[C@H](OC(C)=O)[C@]5(CC)C=CCN6CC[C@]43[C@@H]65)C2)C1 [VINBLASTINE]
Activity (PC-3 [28]): Active | RatioGI50 (LLC-PK1 [2]): 58 | GI50 (LLC-PK1 [3]): 86.8 nM | GI50 [4]: 1.5 nM | RatioGI50 (OVCAR-8): 500 | GI50 [5]: 1400 nM | GI50 [6]: 2.8 nM | GI50 (PC-3 [8]): 5.2 nM | inhibition (Tubulin (Homo sapiens)): Active
